Sampled rows, rich in hits. Any-hit rate of the full collection: about 4.6%.
GPR7 antagonist – human neuropeptides B/W receptor 1 antagonism. P48145. GPR7-expressing cells, fluorescence antagonist assay. inhibition, % at 4.4 µM. 290,000 compounds, 1.1% hits; in the data active means inhibition above about 16%, passing the limit was not always enough;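 further: cells stimulated with the agonist NPW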
TAAR1 agonist – agonists of human TAAR1; activation, % at 3 µM; AID 624467; CHO RD-HGA16 TAAR1, Fluo-8 calcium fluorescence; vehicle wells 0%, saturating PEA agonist 100%; 360,000 compounds, 0.99% hits;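 active means activation above the mean activation of all test compounds in the run plus 3 SD, cut at about 38% in these data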
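Test system: RD-HGA16 (CHO) cells co-expressing Gα16 and hTAAR1 | Doses: Single dose, 3 µM | Schedule: 17-24 h seeding, 75 min 37 °C dye, 30 min RT | Evaluation: % activation from peak over basal fluorescence ratio, DMSO-to-PEA scaled | Technique: Kinetic Fluo-8 calcium fluorescence | Benchmarks: Low control DMSO, high control PEA (EC100)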
CHO parental Ca – counter-screen for OX1R antagonists: effect in parental CHO cells; parental CHO-K1, ATP-induced calcium, Fluo-8 fluorescence; inhibition, % at 5.6 µM; 330,000 compounds, 0.63% hits; AID 463079;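 active means inhibition above that plate's mean sample inhibition plus 3 SD, cut at about 26% in these data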
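Test system: parental CHO cells; detection: calcium-sensitive Fluo-8 fluorescence; evaluation: percent inhibition of calcium signal; also added: ATP as calcium-mobilizing challenge; repeats: one well per compound; control set: ATP-challenged DMSO wells low, unchallenged DMSO wells high; compound: single nominal dose of 5.6 µM per compound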
OX1R antag-1 – antagonists of human orexin 1 receptor; O43613; CHO/OX1R cells, Fluo-8 calcium fluorescence, orexin A; inhibition, % at 5 µM; 330,000 compounds, 0.43% hits;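 active means inhibition above its plate's threshold, mean inhibition of all tested compounds on the plate plus 3 SD, cut at about 37% in these data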
Target sequence (O43613 whole entry, looked up): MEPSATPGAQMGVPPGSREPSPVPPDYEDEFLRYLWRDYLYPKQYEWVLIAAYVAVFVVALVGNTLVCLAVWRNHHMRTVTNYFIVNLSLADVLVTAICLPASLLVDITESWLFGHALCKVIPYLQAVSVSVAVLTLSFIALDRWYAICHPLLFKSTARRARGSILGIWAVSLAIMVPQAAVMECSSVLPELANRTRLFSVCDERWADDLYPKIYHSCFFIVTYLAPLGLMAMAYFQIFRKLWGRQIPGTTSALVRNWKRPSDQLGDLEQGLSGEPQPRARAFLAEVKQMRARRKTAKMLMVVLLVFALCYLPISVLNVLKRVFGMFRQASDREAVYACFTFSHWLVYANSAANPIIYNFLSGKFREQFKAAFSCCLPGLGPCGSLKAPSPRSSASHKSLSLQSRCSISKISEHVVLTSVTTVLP
OX1R antag-2 – antagonists of human orexin 1 receptor (OX1R) | 330,000 compounds, 1.8% hits | O43613 | OX1R-expressing cells, FRET antagonist read-out | inhibition, % at 6.6 µM; in the data active means inhibition mostly above about 38%, no sharp cut-off; inactive means mostly below about 40%
TAAR1 antag – human TAAR1 antagonism. inhibition, % at 3 µM. 360,000 compounds, 1.5% hits. CHO RD-HGA16 TAAR1, Fluo-8 calcium fluorescence, antagonist. AID 624466. Q96RJ0;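 active means inhibition above a per-plate cutoff, the mean inhibition of test compounds on that plate plus 3 SD, cut at about 49% in these data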
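System: RD-HGA16 CHO cells with stable hTAAR1 and Gα16 | Probe or stimulus: EC80 β-phenethylamine stimulus | Dosing: 3 µM, single point | Times: Dye loading 75 min at 37 °C, then 30 min room temperature | Measured by: Fluo-8 calcium-sensitive fluorescence | Read-out basis: % inhibition of agonist calcium response | Replicates: n of 1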
TAAR1 ag confirm – confirmation of human TAAR1 agonists; shares compounds with TAAR1 agonist; CHO RD-HGA16 TAAR1, Fluo-8 calcium fluorescence; scaled: DMSO 0%, maximal phenethylamine 100%; activation, % at 3 µM; 2,400 compounds, 82% hits; AID 651783;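 active means activation above a cutoff set at the run's mean compound activation plus 3 SD, cut at about 39% in these data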
Ga16 nonsel ag – nonselective agonism, TAAR1 counter-screen | shares compounds with TAAR1 agonist | CHO-Ga16 parental, Fluo-8 calcium fluorescence; normalized to maximal ATP response, DMSO zero | activation, % at 3 µM | 2,400 compounds, 50% hits | AID 651787;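 active means activation above the run cutoff, the mean activation over all tested wells plus 3 SD, cut at about 12% in these data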
TAAR1 desensitize – counter-screen for human TAAR1 agonists: agonists that desensitize TAAR1; inhibition, % at 3 µM; CHO RD-HGA16 hTAAR1, Fluo-8 calcium, beta-PEA response inhibition; shares compounds with TAAR1 agonist; 2,400 compounds, 46% hits;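 active means inhibition above the run cutoff, the mean inhibition of all test compounds plus 3 SD, cut at about 49% in these data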;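 further: beta-PEA stimulus applied at its EC80; loss of beta-PEA calcium signal after compound pretreatment read as receptor desensitization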
Ga16 nonsel ant – counter-screen for TAAR1 agonists: nonselective Ga16 antagonists | shares compounds with TAAR1 agonist | CHO-Ga16 ATP-induced calcium, Fluo-8 fluorescence | inhibition, % at 3 µM | 2,400 compounds, 39% hits | AID 651952;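 active means inhibition above the plate's mean compound inhibition plus 3 SD, computed per plate, cut at about 22% in these data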
Each line names hits and unclear results; the compound was inactive in the other large screens (follow-up assays come after a bar, where shown).

Nc1nonc1-n1nnc(C(=O)N/N=C/c2ccoc2)c1-c1ccccc1	TAAR1 agonist 85.1 | TAAR1 ag confirm 53.2 | Ga16 nonsel ag 46.2 | TAAR1 desensitize inactive | Ga16 nonsel ant inactive
OC(CNCCc1ccccc1)c1ccccc1 (centres undefined)	TAAR1 agonist 53.1 | TAAR1 ag confirm inactive | Ga16 nonsel ag inactive | TAAR1 desensitize inactive | Ga16 nonsel ant inactive
O=C(Cc1cccc2ccccc12)N1CCCc2ccccc21	none
CCc1ccc(-c2cc(C)no2)cc1S(=O)(=O)NCCN1CCC(C)CC1	none
COc1ccc(C(=O)COC(=O)Cn2nnc3ccccc32)cc1Br	none
COc1ccc(CNC(=O)CCCCCNC(=O)N2CCn3c2nc2ccccc23)cc1	none
CC(C)NC(=O)N(C)C[C@@H]1OCc2cn(nn2)CCCC(=O)N([C@@H](C)CO)C[C@H]1C	none (no result: GPR7 antagonist, CHO parental Ca, OX1R antag-1, OX1R antag-2)
Cn1cc(C(=O)c2cccc(Cl)c2)cc1C#N	none
COc1cccc(N=Nc2c(N)[nH]n3c(=O)cc(-c4ccccc4)nc23)c1	none
NS(=O)(=O)c1ccc(CNS(=O)(=O)c2ccc3ccccc3c2)cc1	none
CC(C)Nc1ccc(Nc2ccnc3cc4ccccc4cc23)cc1	none
Cc1cccc(C(CC(=O)NCCc2ccccc2)c2ccccc2)c1O (centres undefined)	TAAR1 agonist 66.3 | TAAR1 ag confirm 91.6 | Ga16 nonsel ag inactive | TAAR1 desensitize 61.1 | Ga16 nonsel ant inactive
COc1ccc(S(=O)(=O)N2CCN(c3ncccn3)CC2)cc1[N+](=O)[O-]	TAAR1 agonist 94.5 | TAAR1 ag confirm inactive | Ga16 nonsel ag inactive | TAAR1 desensitize inactive | Ga16 nonsel ant inactive
CCOC(=O)C(C(=O)OCC)c1cc(Br)c2noc3c2c1C(=O)c1ccccc1-3	TAAR1 agonist 59.2, CHO parental Ca 38.5, TAAR1 antag 72.7 | TAAR1 ag confirm 66.2 | Ga16 nonsel ag 62.1 | TAAR1 desensitize 86.7 | Ga16 nonsel ant 85.4
Cc1ccc(CC2(OCCN(C)C)CCC(C(C)(C)C)CC2)cc1 (centres undefined)	TAAR1 agonist 63.4 (no result: GPR7 antagonist, CHO parental Ca, OX1R antag-1, OX1R antag-2) | TAAR1 ag confirm 85.1 | Ga16 nonsel ag 44.5 | TAAR1 desensitize 75.4 | Ga16 nonsel ant 41.2
CS(=O)(=O)N(Cc1ccc(C(=O)N2CCc3ccccc3C2)cc1)c1ccccc1	none
CC(=O)c1c(C)[nH]c(C(=O)COC(=O)CN2C(=O)C3CCCCC3C2=O)c1C (centres undefined)	none (no result: GPR7 antagonist)
CCOc1ccc(CC(=NCCc2ccccc2)C2=C(O)CC(C)(C)CC2=O)cc1OCC	TAAR1 agonist 80.6, TAAR1 antag 86.6 | TAAR1 ag confirm 88.5 | Ga16 nonsel ag inactive | TAAR1 desensitize 79.3 | Ga16 nonsel ant inactive
O=S(=O)(NCCc1ccccc1)c1cccc2cccnc12	TAAR1 agonist 62.9 | TAAR1 ag confirm 78.3 | Ga16 nonsel ag inactive | TAAR1 desensitize inactive | Ga16 nonsel ant inactive
O=C1CC(O)(C(F)(F)F)Oc2c1ccc1ccccc21 (centres undefined)	TAAR1 agonist 76.2 | TAAR1 ag confirm 74.8 | Ga16 nonsel ag 69.9 | TAAR1 desensitize inactive | Ga16 nonsel ant 39.2
O=C(c1cc(S(=O)(=O)N2CCOCC2)ccc1F)N(CCc1ccccc1)Cc1ccccc1	none (no result: GPR7 antagonist)
